Results: ChEMBL document CHEMBL1148136, “Induction of quinone reductase by withanolides” (J Nat Prod, 2002)
The source made the active and inactive calls. The rule behind the calls is not given here.

Key:
[1] = test system: Mus musculus; test: Induction of quinone reductase activity in BALB/c mouse stomach at 2.5 mg/0.2 ml/day administered intragastrically for 3 consecutive day; assay type: functional, organism-based
Method in brief: (§1)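 BALB/c mice, n = 3, dosed intragastrically for 3 consecutive days at 2.5 mg per mouse per day in 0.2 mL sesame oil. Quinone reductase activity was then assessed in liver, lung, colon, stomach and mammary gland tissue, and the change in activity is reported for each organ.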

[2] = test system: Mus musculus; test: Induction of quinone reductase activity in BALB/c mouse liver at 2.5 mg/0.2 ml/day administered intragastrically for 3 consecutive day; assay type: functional, organism-based; method in brief: as §1
[3] = test system: Mus musculus; test: Induction of quinone reductase activity in BALB/c mouse lung at 2.5 mg/0.2 ml/day administered intragastrically for 3 consecutive day; assay type: functional, organism-based; method in brief: as §1
[4] = Growth inhibition of mouse Hepa-1c1c7 cells by crystal violet staining; assay type: cell-based; conditions: Mus musculus, Hepa-1c1c7
Method in brief: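 Hepa 1c1c7 cells seeded at 4000 cells/mL and grown 24 h at 37 °C, then medium changed. Compounds added in 10% DMSO, serially diluted over 0.15-20 µg/mL, and exposed 48 h. Viability read by crystal violet staining at 595 nm. IC50 taken as the half-maximal inhibitory concentration of cell viability.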

[5] = test system: Mus musculus; test: Induction of quinone reductase activity in BALB/c mouse colon at 2.5 mg/0.2 ml/day administered intragastrically for 3 consecutive day; assay type: functional, organism-based; method in brief: as §1
[6] = Chemoprevention index, ratio of IC50 for mouse Hepa-1c1c7 cells to drug level required to double specific quinone reductase activity in mouse Hepa-1c1c7 cells; assay type: functional
Method in brief: (§2)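 Hepa 1c1c7 cells seeded at 4000 cells/mL, grown 24 h at 37 °C under CO2, then medium changed. Compounds added in 10% DMSO, serially diluted over 0.15-20 µg/mL, and incubated a further 48 h. QR measured as NADPH-dependent, menadiol-mediated MTT reduction to formazan. Protein by crystal violet at 595 nm in duplicate plates. Specific activity expressed relative to solvent control. CD = concentration giving 2-fold activity, CQ = 4-fold. CI = IC50/CD or IC50/CQ.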

[7] = test system: Mus musculus; test: Induction of quinone reductase activity in BALB/c mouse mammary gland at 2.5 mg/0.2 ml/day administered intragastrically for 3 consecutive day; assay type: functional, organism-based; method in brief: as §1
[8] = Chemoprevention index, ratio of IC50 for mouse Hepa-1c1c7 cells to drug level required to induce 4-fold increase in quinone reductase activity in mouse Hepa-1c1c7 cells; assay type: functional; method in brief: as §2

## CC1=C(C)[C@]2(OC1=O)[C@H](O)[C@@H](C)[C@]1(O)CC[C@H]3[C@@H]4CC=C5CC=CC(=O)[C@]5(C)[C@H]4C[C@@]2(O)[C@@]31C [JABOROSALACTONE P]
[1]
  Activity: inactive
[2]
  Activity: inactive
[3]
  Activity: inactive
[4]
  IC50: > 42700 nM
[5]
  Activity: inactive
[6]
  Ratio: >57
[7]
  Activity: inactive

## CC1=C(C)C(=O)O[C@@H]([C@](C)(O)[C@H]2CC[C@H]3[C@@H]4C[C@H]5O[C@]56[C@@H](O)C=CC(=O)[C@]6(C)[C@H]4CC[C@]23CO)C1
[8]
  Ratio: 3.5
[4]
  IC50: 1930 nM
[6]
  Ratio: 7.2

## CC(=O)O[C@H]1C=CC(=O)[C@]2(C)[C@H]3CC[C@]45C(=O)O[C@@](C)([C@H]6C[C@H](C)[C@@H](C)C(=O)O6)[C@H]4CC[C@H]5[C@@H]3C[C@H]3O[C@]132
[8]
  Ratio: >1.5
[4]
  IC50: 420 nM
[6]
  Ratio: >1.5

## CC1=C(CO)C(=O)O[C@@H]([C@@H](C)[C@H]2CC[C@H]3[C@@H]4C[C@H]5O[C@]56CC=CC(=O)[C@]6(C)[C@H]4CC[C@]23C)C1 [JABOROSALACTONE A]
[8]
  Ratio: 2.7
[4]
  IC50: 1830 nM
[6]
  Ratio: 6.3

## CC1=C(C)[C@]2(OC1=O)C(=O)C(C)=C1CC[C@H]3[C@@H]4C[C@H]5O[C@]56CC=CC(=O)[C@]6(C)[C@H]4C[C@@]2(O)[C@]13C [JABOROSALACTONE 1]
[8]
  Ratio: 6.3
[4]
  IC50: 8080 nM
[6]
  Ratio: 28.9

## CC1=C(CO)C(=O)O[C@@H]([C@@H](C)[C@H]2CC[C@H]3[C@@H]4C[C@@H](O)C5=CC=CC(=O)[C@]5(C)[C@H]4CC[C@]23C)C1 [JABOROSALACTONE B]
[8]
  Ratio: 26.9
[4]
  IC50: 38500 nM
[6]
  Ratio: 11.1

## CC1=C(C)[C@H]([C@H]2O[C@@]3(O)C[C@H]4[C@@H](C[C@H]5O[C@]56CC=CC(=O)[C@]46C)[C@@H]4CC[C@@](O)([C@@H]2C)[C@]43C)OC1=O [TRECHONOLIDE A]
[8]
  Ratio: 6.1
[4]
  IC50: 7740 nM
[6]
  Ratio: 28.7

## CC1=C(C)C(=O)O[C@@H]([C@@H](C)[C@H]2[C@@H](O)C[C@H]3[C@@H]4C[C@H]5O[C@]56[C@@H](O)C=CC(=O)[C@]6(C)[C@H]4CC[C@]23C)C1
[8]
  Ratio: 1.3
[4]
  IC50: 660 nM
[6]
  Ratio: >2.1

## CC(=O)O[C@H]1C=CC(=O)[C@]2(C)[C@H]3CC[C@]45C(O)O[C@@](C)([C@H]6C[C@H](C)[C@@H](C)C(=O)O6)[C@H]4CC[C@H]5[C@@H]3C[C@H]3O[C@]132 (stereo not given in full)
[8]
  Ratio: >1.4
[4]
  IC50: 390 nM
[6]
  Ratio: >1.4

## CC1=C(C)C(=O)O[C@@H]([C@](C)(O)[C@H]2CC[C@H]3[C@@H]4[C@@H](O)C=C5[C@@H](O)C=CC(=O)[C@]5(C)[C@H]4CC[C@]23C)C1
[8]
  Ratio: 0.62
[4]
  IC50: 1660 nM
[6]
  Ratio: 3.5

## C[C@H]1C[C@H]([C@](C)(O)[C@H]2[C@@H](O)C[C@H]3[C@@H]4C[C@H]5O[C@]56[C@@H](O)C=CC(=O)[C@]6(C)[C@H]4CC[C@]23C)OC(=O)[C@@H]1C [WITHAPHYSACARPIN]
[8]
  Ratio: 2.5
[4]
  IC50: 4800 nM
[6]
  Ratio: 11.1

## C[C@H]1C[C@H]([C@](C)(O)[C@H]2CC[C@H]3[C@@H]4C[C@H]5O[C@]56[C@@H](O)C=CC(=O)[C@]6(C)[C@H]4CC[C@]23C)OC(=O)[C@@H]1C
[8]
  Ratio: 1.4
[4]
  IC50: 5500 nM
[6]
  Ratio: 7.8
